Data as given in ChEMBL document CHEMBL1123799, “Cardiotonic agents. 1. Novel 8-aryl-substituted imidazo[1,2-a]- and -[1,5-a]pyridines and imidazo[1,5-a]pyridinones as potential positive inotropic agents” (J Med Chem, 1987).

Experiments:
[1] = organism: Felis catus; test: Inotropic activity as dose required to cause 20% positive or negative change in contractile force of papillary muscle from cat; type: functional, Muscle tissue
Method in brief: (§1)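 Papillary muscle (<1 mm diameter, ≥3 mm long) held isometric at 35 °C in bicarbonate saline (pH 7.3-7.5, 95% O2/5% CO2). Muscles under 500 mg/mm² force discarded. Compounds in water added to the bath at 1:1000, with a 15-min wash between doses. Norepinephrine 10 μM added last as internal standard. Force normalized to cross-sectional area (weight/length). Mean of ≥3 determinations.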

[2] = organism: Canis familiaris; test: Electrophysiological activity as concentration causing 20 % increase in the functional refractory period of canine ventricular muscle.; set-up: species or system Canis lupus familiaris, Muscle tissue
Method in brief: (§2)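 Right-ventricle papillary muscle strips (5-6 mm × 1-2 mm) in a 3.5-mL bath, superfused with oxygenated saline at 36 ± 0.5 °C. Diastolic threshold set with 2 ms bipolar stimuli at 4000 ms cycle length. Paced at 4× threshold for 60 min. FRP found at 1000 ms cycle length with a premature S2 after every tenth S1 at shortening intervals. Various concentrations superfused, one compound per strip.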

[3] = Ability to inhibit canine cardiac cAMP phosphodiesterase III
Method in brief: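 Crude enzyme from dog cardiac muscle homogenate, taken by differential centrifugation between 700g and 165000g. Assay at 37 °C with 10^-6 M cAMP plus [3H]cAMP (10^5 cpm/mL), 40 mM Tris pH 8.0, 10 mM MgCl2, 2.5 mM mercaptoethanol, 0.05 mg/mL BSA and 0.1 mg/mL enzyme. AMP and cAMP separated by PEI-cellulose ion-exchange TLC and counted by scintillation. Triplicate, up to 100 μM.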

[4] = organism: Mustela putorius furo; test: Inotropic activity as dose required to cause 20% positive or negative change in contractile force of papillary muscle from ferret; type: functional, Muscle tissue; method in brief: as §1
[5] = organism: Canis familiaris; test: Electrophysiological activity as concentration of the drug causing 20 % increase in the functional refractory period of canine ventricular muscle.; set-up: species or system Canis lupus familiaris, Muscle tissue; method in brief: as §2
[6] = organism: Mustela putorius furo; test: Inotropic activity as dose required to cause 20% positive or negative change in contractile force of papillary muscle from ferret

| SMILES | CF C20 [1] [µM] | FRP C20 [2] [µM] | other results |
| --- | --- | --- | --- |
| CCOc1ccc(-c2cccn3c(C)ncc23)cc1 | -100 |  |  |
| CCOc1ccc(C2=CCCn3c2cnc3C)cc1 | 20 | 30 |  |
| CS(=O)(=O)Nc1ccc(-c2cccn3ccnc23)cc1 | 10 | 50 | IC50 [3]: > 1000 µM |
| c1cc(-c2ccc(-n3ccnc3)cc2)c2nccn2c1 | 30 |  | IC50 [3]: 220 µM |
| C1=C(c2ccccc2)c2nccn2CC1 | -15 |  |  |
| Cc1ncc2n1CCC=C2c1ccc(O)cc1 | 30 | 100 |  |
| Cc1ncc2c(-c3ccccc3)cccn12 |  |  | CF C20 [4]: -20 µM |
| Cc1ncc2n1CCC=C2c1ccccc1 | 10 |  |  |
| Oc1ccc(-c2cccn3ccnc23)cc1 | 15 | -18 |  |
| Cc1nccn1-c1ccc(C2=CCCn3c2cnc3C)cc1 | 5 | 5 | IC50 [3]: 150 µM |
| Cc1ncc2n1CCC=C2c1ccc(-n2ccnc2)cc1 | 9 | 14 |  |
| C1=C(c2ccc(-n3ccnc3)cc2)c2nccn2CC1 | 29 | 100 | IC50 [3]: 550 µM |
| Cc1nccn1-c1ccc(-c2cccn3c(C)nc(Br)c23)cc1 | 1 |  | FRP C20 [5]: 17 µM; IC50 [3]: 30 µM |
| Cc1ccc(-c2cccn3c(O)ncc23)cc1 | 6 |  |  |
| COC(=O)c1nc(O)n2cccc(-c3ccc(C)cc3)c12 | -40 |  |  |
| COC(=O)c1nc(O)n2cccc(-c3ccc(-n4ccnc4C)cc3)c12 | 30 |  |  |
| CCOC(=O)c1nc(O)n2cccc(-c3ccccc3)c12 |  |  | CF C20 [6]: -10 µM |
| CCc1nccn1-c1ccc(C2=CCCn3c2cnc3CC)cc1 | 0.8 | 9 |  |
| Cc1ncc2n1CCC=C2c1ccc(NS(C)(=O)=O)cc1 | 2 | 10 |  |
| Cc1nccn1-c1ccc(-c2cccn3c(C)ncc23)cc1 | 13 | 80 | IC50 [3]: 65 µM |
| Nc1ccc(C2=CCCn3ccnc32)cc1 | -5 |  |  |
| Cc1ncc2n1CCCC2c1ccc(NS(C)(=O)=O)cc1 (configuration not stated) |  | 80 | CF C20 [4]: 0.8 µM |
| c1ccc(-c2cccn3ccnc23)cc1 | 1 | 10 |  |
| Nc1ccc(-c2cccn3ccnc23)cc1 | 15 |  |  |
| CC(=O)Nc1ccc(C2=CCCn3c2cnc3C)cc1 | 10 | 40 |  |
| CCCCNC(=O)NC1CCN(c2ncnc3cc(OC)c(OC)cc23)CC1 [BUQUINERAN] |  |  | CF C20 [4]: 7 µM |
| CSc1ccc(C(=O)c2[nH]c(=O)[nH]c2C)cc1 [ENOXIMONE] | 3 |  |  |
